Results from ChEMBL document CHEMBL2086252, “Syntheses and evaluation of anticonvulsant activity of novel branched alkyl carbamates” (J Med Chem, 2012).
The source made the active and inactive calls. No cut-off for these calls is given here.

Assays:
Mus musculus [1] = assay: Neurotoxicity in albino CF1 mouse assessed as minimal motor impairment at 100 mg/kg, ip after 4 hrs by rotarod test; type: toxicity, organism-based; parameters: dose 100 mg/kg, route intraperitoneal; settings: in vivo
Summary of the method: (§1)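 Mice dosed ip at 30, 100 or 300 mg/kg, then tested 0.5 h and 4 h after administration in the MES or scMet test. Protection was recorded as animals protected over animals tested. Neurotoxicity was recorded as motor impairment or sedation, as animals affected over animals tested.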

Rattus norvegicus [2] = assay: Neurotoxicity in pilocarpine-induced status epilepticus Sprague-Dawley albino rat model assessed as minimal motor impairment at 100 mg/kg, ip after 0.25 hr by rotarod test; type: toxicity, organism-based; parameters: dose 100 mg/kg, route intraperitoneal; settings: in vivo
Mus musculus [3] = assay: Anticonvulsant activity in albino CF1 mouse assessed as protection against subcutaneous metrazol-induced seizures at 300 mg/kg, ip after 0.5 hrs; type: functional, organism-based; parameters: dose 300 mg/kg; summary of the method: as §1
Mus musculus [4] = assay: Neurotoxicity in albino CF1 mouse assessed as minimal motor impairment at 30 mg/kg, ip after 0.5 hrs by rotarod test; type: toxicity, organism-based; parameters: dose 30 mg/kg, route intraperitoneal; settings: in vivo; summary of the method: as §1
Rattus norvegicus [5] = assay: Neurotoxicity in pilocarpine-induced status epilepticus Sprague-Dawley albino rat model assessed as minimal motor impairment at 300 mg/kg, ip after 0.5 hrs by rotarod test; type: toxicity, organism-based; parameters: dose 300 mg/kg, route intraperitoneal; settings: in vivo
Summary of the method: (§2)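 Rat pilocarpine status epilepticus model: test carbamate given at 0 or 30 min after the first observed Racine stage 3 motor seizure, which marks SE onset. Neurotoxicity was scored within the same model.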

Mus musculus [6] = assay: Anticonvulsant activity in albino CF1 mouse assessed as protection against maximal electroshock-induced seizures at 30 mg/kg, ip after 4 hrs; type: functional, organism-based; parameters: dose 30 mg/kg; summary of the method: as §1
Rattus norvegicus [7] = assay: Neurotoxicity in Sprague-Dawley albino rat assessed as minimal motor impairment at 30 mg/kg, po by rotarod test; type: toxicity, organism-based; parameters: dose 30 mg/kg, route oral; settings: in vivo
Summary of the method: (§3)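 Rats dosed orally. Anti-MES protection was scored as animals protected over animals tested at each time after dosing. Neurotoxicity was scored as motor impairment or sedation, as animals affected over animals tested.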

Mus musculus [8] = assay: Anticonvulsant activity in albino CF1 mouse assessed as protection against maximal electroshock-induced seizures at 100 mg/kg, ip after 0.5 hrs; type: functional, organism-based; parameters: dose 100 mg/kg; summary of the method: as §1
Mus musculus [9] = assay: Anticonvulsant activity in albino CF1 mouse assessed as protection against subcutaneous metrazol-induced seizures at 30 mg/kg, ip after 0.5 hrs; type: functional, organism-based; parameters: dose 30 mg/kg; summary of the method: as §1
Rattus norvegicus [10] = assay: Neurotoxicity in pilocarpine-induced status epilepticus Sprague-Dawley albino rat model assessed as minimal motor impairment at 300 mg/kg, ip after 2 hrs by rotarod test; type: toxicity, organism-based; parameters: dose 300 mg/kg, route intraperitoneal; settings: in vivo; summary of the method: as §2
Rattus norvegicus [11] = assay: Neurotoxicity in pilocarpine-induced status epilepticus Sprague-Dawley albino rat model assessed as minimal motor impairment at 30 mg/kg, ip after 4 hrs by rotarod test; type: toxicity, organism-based; parameters: dose 30 mg/kg, route intraperitoneal; settings: in vivo; summary of the method: as §2
Mus musculus [12] = assay: Anticonvulsant activity in albino CF1 mouse assessed as protection against maximal electroshock-induced seizures at 30 mg/kg, ip after 0.5 hrs; type: functional, organism-based; parameters: dose 30 mg/kg; summary of the method: as §1
Mus musculus [13] = assay: Anticonvulsant activity in albino CF1 mouse assessed as protection against subcutaneous metrazol-induced seizures at 300 mg/kg, ip after 4 hrs; type: functional, organism-based; parameters: dose 300 mg/kg; summary of the method: as §1
Rattus norvegicus [14] = assay: Neurotoxicity in pilocarpine-induced status epilepticus Sprague-Dawley albino rat model assessed as minimal motor impairment at 300 mg/kg, ip after 1 hr by rotarod test; type: toxicity, organism-based; parameters: dose 300 mg/kg, route intraperitoneal; settings: in vivo; summary of the method: as §2
Rattus norvegicus [15] = assay: Anticonvulsant activity in Sprague-Dawley albino rat assessed as protection against pilocarpine-induced status epilepticus at 65 mg/kg, ip; type: functional, organism-based; parameters: dose 65 mg/kg
Summary of the method: (§4)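 Pilocarpine status epilepticus model in rats. Number and severity of convulsive seizures were observed behaviourally.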

Mus musculus [16] = assay: Neurotoxicity in albino CF1 mouse assessed as minimal motor impairment at 30 mg/kg, ip after 4 hrs by rotarod test; type: toxicity, organism-based; parameters: dose 30 mg/kg, route intraperitoneal; settings: in vivo; summary of the method: as §1
Rattus norvegicus [17] = assay: Neurotoxicity in pilocarpine-induced status epilepticus Sprague-Dawley albino rat model assessed as minimal motor impairment at 100 mg/kg, ip after 0.5 hrs by rotarod test; type: toxicity, organism-based; parameters: dose 100 mg/kg, route intraperitoneal; settings: in vivo
Rattus norvegicus [18] = assay: Neurotoxicity in pilocarpine-induced status epilepticus Sprague-Dawley albino rat model assessed as minimal motor impairment at 65 mg/kg, ip after 0.5 hrs by rotarod test; type: toxicity, organism-based; parameters: dose 65 mg/kg, route intraperitoneal; settings: in vivo; summary of the method: as §2
Rattus norvegicus [19] = assay: Neurotoxicity in pilocarpine-induced status epilepticus Sprague-Dawley albino rat model assessed as minimal motor impairment at 300 mg/kg, ip after 0.25 hr by rotarod test; type: toxicity, organism-based; parameters: dose 300 mg/kg, route intraperitoneal; settings: in vivo; summary of the method: as §2
Mus musculus [20] = assay: Anticonvulsant activity in albino CF1 mouse assessed as protection against maximal electroshock-induced seizures at 300 mg/kg, ip after 0.5 hrs; type: functional, organism-based; parameters: dose 300 mg/kg; summary of the method: as §1
Rattus norvegicus [21] = assay: Neurotoxicity in pilocarpine-induced status epilepticus Sprague-Dawley albino rat model assessed as minimal motor impairment at 30 mg/kg, ip after 2 hrs by rotarod test; type: toxicity, organism-based; parameters: dose 30 mg/kg, route intraperitoneal; settings: in vivo; summary of the method: as §2
Mus musculus [22] = assay: Anticonvulsant activity in albino CF1 mouse assessed as protection against subcutaneous metrazol-induced seizures at 30 mg/kg, ip after 4 hrs; type: functional, organism-based; parameters: dose 30 mg/kg; summary of the method: as §1
Mus musculus [23] = assay: Anticonvulsant activity in albino CF1 mouse assessed as protection against maximal electroshock-induced seizures at 300 mg/kg, ip after 4 hrs; type: functional, organism-based; parameters: dose 300 mg/kg; summary of the method: as §1
Mus musculus [24] = assay: Neurotoxicity in albino CF1 mouse assessed as minimal motor impairment at 300 mg/kg, ip after 0.5 hrs by rotarod test; type: toxicity, organism-based; parameters: dose 300 mg/kg, route intraperitoneal; settings: in vivo; summary of the method: as §1
Mus musculus [25] = assay: Anticonvulsant activity in albino CF1 mouse assessed as protection against subcutaneous metrazol-induced seizures at 100 mg/kg, ip after 0.5 hrs; type: functional, organism-based; parameters: dose 100 mg/kg; summary of the method: as §1
Rattus norvegicus [26] = assay: Neurotoxicity in pilocarpine-induced status epilepticus Sprague-Dawley albino rat model assessed as minimal motor impairment at 100 mg/kg, ip after 1 hr by rotarod test; type: toxicity, organism-based; parameters: dose 100 mg/kg, route intraperitoneal; settings: in vivo
Rattus norvegicus [27] = assay: Neurotoxicity in pilocarpine-induced status epilepticus Sprague-Dawley albino rat model assessed as minimal motor impairment at 30 mg/kg, ip after 0.5 hrs by rotarod test; type: toxicity, organism-based; parameters: dose 30 mg/kg, route intraperitoneal; settings: in vivo; summary of the method: as §2
Mus musculus [28] = assay: Neurotoxicity in albino CF1 mouse assessed as minimal motor impairment at 300 mg/kg, ip after 4 hrs by rotarod test; type: toxicity, organism-based; parameters: dose 300 mg/kg, route intraperitoneal; settings: in vivo; summary of the method: as §1
Mus musculus [29] = assay: Anticonvulsant activity in albino CF1 mouse assessed as protection against subcutaneous metrazol-induced seizures at 100 mg/kg, ip after 4 hrs; type: functional, organism-based; parameters: dose 100 mg/kg; summary of the method: as §1
Rattus norvegicus [30] = assay: Neurotoxicity in pilocarpine-induced status epilepticus Sprague-Dawley albino rat model assessed as minimal motor impairment at 30 mg/kg, ip after 1 hr by rotarod test; type: toxicity, organism-based; parameters: dose 30 mg/kg, route intraperitoneal; settings: in vivo; summary of the method: as §2
Mus musculus [31] = assay: Anticonvulsant activity in albino CF1 mouse assessed as protection against maximal electroshock-induced seizures at 100 mg/kg, ip after 4 hrs; type: functional, organism-based; parameters: dose 100 mg/kg; summary of the method: as §1
Rattus norvegicus [32] = assay: Neurotoxicity in pilocarpine-induced status epilepticus Sprague-Dawley albino rat model assessed as minimal motor impairment at 100 mg/kg, ip after 4 hrs by rotarod test; type: toxicity, organism-based; parameters: dose 100 mg/kg, route intraperitoneal; settings: in vivo
Rattus norvegicus [33] = assay: Anticonvulsant activity in Sprague-Dawley albino rat assessed as protection against maximal electroshock-induced seizures at 30 mg/kg, po after 4 hrs; type: functional, organism-based; parameters: dose 30 mg/kg; summary of the method: as §3
Rattus norvegicus [34] = assay: Anticonvulsant activity in ip dosed Sprague-Dawley albino rat assessed as protection against pilocarpine-induced status epilepticus after 0.5 hrs; type: functional; summary of the method: as §4
Rattus norvegicus [35] = assay: Anticonvulsant activity in Sprague-Dawley albino rat assessed as protection against maximal electroshock-induced seizures at 30 mg/kg, po after 15 mins; type: functional, organism-based; parameters: dose 30 mg/kg; summary of the method: as §3
Rattus norvegicus [36] = assay: Neurotoxicity in pilocarpine-induced status epilepticus Sprague-Dawley albino rat model assessed as minimal motor impairment at 300 mg/kg, ip after 4 hrs by rotarod test; type: toxicity, organism-based; parameters: dose 300 mg/kg, route intraperitoneal; settings: in vivo; summary of the method: as §2
Mus musculus [37] = assay: Neurotoxicity in albino CF1 mouse assessed as minimal motor impairment at 100 mg/kg, ip after 0.5 hrs by rotarod test; type: toxicity, organism-based; parameters: dose 100 mg/kg, route intraperitoneal; settings: in vivo; summary of the method: as §1
Rattus norvegicus [38] = assay: Anticonvulsant activity in Sprague-Dawley albino rat assessed as protection against maximal electroshock-induced seizures at 30 mg/kg, po after 2 hrs; type: functional, organism-based; parameters: dose 30 mg/kg; summary of the method: as §3
Rattus norvegicus [39] = assay: Neurotoxicity in pilocarpine-induced status epilepticus Sprague-Dawley albino rat model assessed as minimal motor impairment at 30 mg/kg, ip after 0.25 hr by rotarod test; type: toxicity, organism-based; parameters: dose 30 mg/kg, route intraperitoneal; settings: in vivo; summary of the method: as §2
Rattus norvegicus [40] = assay: Neurotoxicity in pilocarpine-induced status epilepticus Sprague-Dawley albino rat model assessed as minimal motor impairment at 100 mg/kg, ip after 2 hrs by rotarod test; type: toxicity, organism-based; parameters: dose 100 mg/kg, route intraperitoneal; settings: in vivo

CCCC(COC(N)=O)C(C)C (racemic)
Activity (Mus musculus [1]): Non-toxic | Activity (Rattus norvegicus [2]): Toxic | Activity (Mus musculus [3]): Active | Activity (Mus musculus [4]): Non-toxic | Activity (Rattus norvegicus [5]): Toxic | Activity (Mus musculus [6]): inactive | Activity (Rattus norvegicus [7]): Non-toxic | Activity (Mus musculus [8]): Active | Activity (Mus musculus [9]): inactive | Activity (Rattus norvegicus [10]): Toxic | Activity (Rattus norvegicus [11]): Non-toxic | Activity (Mus musculus [12]): inactive | Activity (Mus musculus [13]): inactive | Activity (Rattus norvegicus [14]): Toxic | Activity (Rattus norvegicus [15]): Active | Activity (Mus musculus [16]): Non-toxic | Activity (Rattus norvegicus [17]): Toxic | Activity (Rattus norvegicus [18]): Non-toxic | Activity (Rattus norvegicus [19]): Toxic | Activity (Mus musculus [20]): Active | Activity (Rattus norvegicus [21]): Non-toxic | Activity (Mus musculus [22]): inactive | Activity (Mus musculus [23]): inactive | Activity (Mus musculus [24]): Toxic | Activity (Mus musculus [25]): inactive | Activity (Rattus norvegicus [26]): Toxic | Activity (Rattus norvegicus [27]): Non-toxic | Activity (Mus musculus [28]): Non-toxic | Activity (Mus musculus [29]): inactive | Activity (Rattus norvegicus [30]): Non-toxic | Activity (Mus musculus [31]): inactive | Activity (Rattus norvegicus [32]): Non-toxic | Activity (Rattus norvegicus [33]): inactive | ED50 (Rattus norvegicus [34]): 107 mg/kg | ED97 (Rattus norvegicus [34]): 151 mg/kg | Activity (Rattus norvegicus [35]): inactive | Activity (Rattus norvegicus [36]): Toxic | Activity (Mus musculus [37]): Non-toxic | Activity (Rattus norvegicus [38]): inactive | Activity (Rattus norvegicus [39]): Non-toxic | Activity (Rattus norvegicus [40]): Non-toxic
